Assay results taken from ChEMBL document CHEMBL1130347, “Lanthionine-somatostatin analogs: synthesis, characterization, biological activity, and enzymatic stability studies” (J Med Chem, 1997).
Bridge positions count the residues as written; N and C are the ends. Square brackets hold non-standard residues; d marks the D form. Peptide text beside a SMILES is read from it. * marks the point of attachment. Threoninol(2S,3R) = C[C@@H](O)[C@H](CO)N*

Experiments:
[1] = organism: Rattus norvegicus; assay: Tested for inhibition of growth hormone (GH)release from primary cultures of male rat anterior pituitary cells; assay type: functional, cell-based; conditions: Pituitary gland cell
[2] = biological target: Somatostatin receptor type 3 (Mus musculus, UniProt P30935); assay: Tested for inhibition of radioligand binding to cloned somatostatin receptor mSSTR3
Sequence of Somatostatin receptor type 3 (P30935 whole entry): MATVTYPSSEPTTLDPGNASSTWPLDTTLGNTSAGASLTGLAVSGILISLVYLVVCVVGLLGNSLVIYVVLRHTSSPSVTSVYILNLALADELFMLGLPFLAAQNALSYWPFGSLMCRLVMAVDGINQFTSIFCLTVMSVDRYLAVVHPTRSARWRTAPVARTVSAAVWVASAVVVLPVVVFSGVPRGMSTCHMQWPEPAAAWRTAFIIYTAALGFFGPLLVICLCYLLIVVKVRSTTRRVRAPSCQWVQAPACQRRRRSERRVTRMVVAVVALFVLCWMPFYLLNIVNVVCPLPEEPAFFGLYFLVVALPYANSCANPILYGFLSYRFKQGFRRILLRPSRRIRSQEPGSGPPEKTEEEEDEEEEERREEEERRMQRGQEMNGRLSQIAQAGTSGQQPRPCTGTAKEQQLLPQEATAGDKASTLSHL

[3] = biological target: Somatostatin receptor type 4 (Homo sapiens, UniProt P31391); assay: Tested for inhibition of radioligand binding to cloned somatostatin receptor hSSTR4
Sequence of Somatostatin receptor type 4 (P31391 whole entry): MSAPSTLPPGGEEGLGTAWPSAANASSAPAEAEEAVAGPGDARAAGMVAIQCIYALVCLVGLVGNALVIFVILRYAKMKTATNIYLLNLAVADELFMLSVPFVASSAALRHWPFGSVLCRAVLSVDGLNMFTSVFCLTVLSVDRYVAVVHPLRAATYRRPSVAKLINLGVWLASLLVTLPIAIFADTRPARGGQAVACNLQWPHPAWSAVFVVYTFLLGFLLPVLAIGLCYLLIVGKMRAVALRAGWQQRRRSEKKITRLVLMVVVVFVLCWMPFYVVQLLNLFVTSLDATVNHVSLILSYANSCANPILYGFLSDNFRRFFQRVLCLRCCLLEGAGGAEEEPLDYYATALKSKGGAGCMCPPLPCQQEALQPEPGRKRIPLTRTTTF

[4] = biological target: Somatostatin receptor type 2 (Mus musculus, UniProt P30875); assay: Tested for inhibition of radioligand binding to cloned somatostatin receptor mSSTR2b
Sequence of Somatostatin receptor type 2 (P30875 whole entry): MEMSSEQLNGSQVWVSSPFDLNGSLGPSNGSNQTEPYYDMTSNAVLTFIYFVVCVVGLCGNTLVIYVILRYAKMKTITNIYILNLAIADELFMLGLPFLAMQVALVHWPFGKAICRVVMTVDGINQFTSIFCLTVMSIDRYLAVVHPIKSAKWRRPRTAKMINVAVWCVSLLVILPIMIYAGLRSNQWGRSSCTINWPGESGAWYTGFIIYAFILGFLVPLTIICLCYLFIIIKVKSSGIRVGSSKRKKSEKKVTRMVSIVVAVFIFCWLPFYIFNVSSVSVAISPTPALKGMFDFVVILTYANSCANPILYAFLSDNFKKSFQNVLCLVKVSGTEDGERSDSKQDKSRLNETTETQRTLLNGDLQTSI

[5] = biological target: T1, Somatostatin receptor type 5 (Rattus norvegicus, UniProt P30938); assay: Tested for inhibition of radioligand binding to cloned somatostatin receptor rSSTR5
T1 sequence (P30938 whole entry): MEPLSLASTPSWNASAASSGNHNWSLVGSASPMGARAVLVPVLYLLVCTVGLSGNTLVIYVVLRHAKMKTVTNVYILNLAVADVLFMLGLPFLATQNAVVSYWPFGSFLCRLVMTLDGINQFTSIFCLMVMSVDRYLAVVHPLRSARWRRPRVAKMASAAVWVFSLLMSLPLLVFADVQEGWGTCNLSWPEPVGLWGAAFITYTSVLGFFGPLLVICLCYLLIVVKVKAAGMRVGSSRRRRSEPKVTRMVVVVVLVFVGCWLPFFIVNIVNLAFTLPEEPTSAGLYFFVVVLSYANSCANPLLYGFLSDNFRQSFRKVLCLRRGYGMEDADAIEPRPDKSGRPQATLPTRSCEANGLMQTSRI

[6] = biological target: Somatostatin receptor type 5 (Homo sapiens, UniProt P35346); assay: Tested for inhibition of radioligand binding to cloned somatostatin receptor hSSTR5
Sequence of Somatostatin receptor type 5 (Homo sapiens, UniProt P35346) (P35346 whole entry): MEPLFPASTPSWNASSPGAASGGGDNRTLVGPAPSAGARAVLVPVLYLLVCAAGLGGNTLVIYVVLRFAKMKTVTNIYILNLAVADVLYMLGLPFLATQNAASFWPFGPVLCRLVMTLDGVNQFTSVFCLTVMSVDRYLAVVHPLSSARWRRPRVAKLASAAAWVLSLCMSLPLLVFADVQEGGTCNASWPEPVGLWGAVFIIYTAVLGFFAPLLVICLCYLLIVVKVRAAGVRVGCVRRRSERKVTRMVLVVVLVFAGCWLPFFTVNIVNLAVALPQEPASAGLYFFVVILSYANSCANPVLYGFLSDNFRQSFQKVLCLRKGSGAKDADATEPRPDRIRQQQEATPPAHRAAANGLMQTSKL

[7] = half-life of compound; assay type: ADME
How it was run: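 Aliquots taken at 5, 15, 30, 45, 60 and 90 min were quenched in ice-cold 1 M acetic acid and centrifuged. Remaining peptide was measured by microbore RP-HPLC at 216 nm against homogenate calibration. A pseudo-first-order exponential fit gave k, and half-life = 0.693/k.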

| SMILES | IC50 [2] [µM] | IC50 [3] [µM] | IC50 [4] [µM] | IC50 [1] [µM] | also measured |
| --- | --- | --- | --- | --- | --- |
| C[C@@H](O)[C@@H]1NC(=O)[C@H](CCCCN)NC(=O)[C@@H](Cc2c[nH]c3ccccc23)NC(=O)[C@H](Cc2ccccc2)NC(=O)[C@@H](N)CSC[C@@H](C(=O)O)NC1=O [listing 1 of 2 here] |  |  |  | > 1 |  |
| C[C@@H](O)[C@@H]1NC(=O)[C@H](CCCCN)NC(=O)[C@@H](Cc2c[nH]c3ccccc23)NC(=O)[C@H](Cc2ccccc2)NC(=O)[C@@H](N)CSC[C@@H](C(=O)O)NC1=O [listing 2 of 2 here] | > 1 | > 1 | > 1 |  |  |
| C[C@@H](O)[C@H]1NC(=O)[C@H](CCCCN)NC(=O)[C@@H](Cc2c[nH]c3ccccc23)NC(=O)[C@H](Cc2ccccc2)NC(=O)[C@@H](N)CSC[C@H](C(=O)O)NC1=O |  |  |  |  | IC50 [5]: 0.5 µM |
| C[C@@H](O)[C@H](NC(=O)[C@@H]1CSC[C@H](NC(=O)[C@H](N)Cc2ccccc2)C(=O)N[C@@H](Cc2ccccc2)C(=O)N[C@H](Cc2c[nH]c3ccccc23)C(=O)N[C@@H](CCCCN)C(=O)N[C@@H]([C@@H](C)O)C(=O)N1)C(N)=O [listing 1 of 2 here] |  |  |  |  | IC50 [6]: 0.00492 µM |
| C[C@@H](O)[C@H](NC(=O)[C@@H]1CSC[C@@H](NC(=O)[C@H](N)Cc2ccccc2)C(=O)N[C@H](Cc2ccccc2)C(=O)N[C@@H](Cc2c[nH]c3ccccc23)C(=O)N[C@H](CCCCN)C(=O)N[C@@H]([C@@H](C)O)C(=O)N1)C(N)=O |  |  |  | 0.07 |  |
| C[C@@H](O)[C@H](CO)NC(=O)[C@@H]1CSSC[C@H](NC(=O)[C@H](N)Cc2ccccc2)C(=O)N[C@@H](Cc2ccccc2)C(=O)N[C@H](Cc2c[nH]c3ccccc23)C(=O)N[C@@H](CCCCN)C(=O)N[C@@H]([C@@H](C)O)C(=O)N1 (H-[dF]CF[dW]KTC-{Threoninol(2S,3R)}; disulfide 2-7) | 0.003 |  | 0.00028 | 0.00052 | half-life [7]: 12.5 h; IC50 [5]: 0.00104 µM |
| C[C@H](N)C(=O)NCC(=O)N[C@H]1CSSC[C@@H](C(=O)O)NC(=O)[C@H](CO)NC(=O)[C@H]([C@@H](C)O)NC(=O)[C@H](Cc2ccccc2)NC(=O)[C@H]([C@@H](C)O)NC(=O)[C@H](CCCCN)NC(=O)[C@H](Cc2c[nH]c3ccccc23)NC(=O)[C@H](Cc2ccccc2)NC(=O)[C@H](Cc2ccccc2)NC(=O)[C@H](CC(N)=O)NC(=O)[C@H](CCCCN)NC1=O [SOMATOSTATIN] |  |  |  | 0.00052 |  |

More lines, main results first:

| IC50 [2] [µM] | IC50 [3] [µM] | IC50 [4] [µM] | SMILES | IC50 [1] [µM] | also measured |
| --- | --- | --- | --- | --- | --- |
|  |  | 0.0136 | C[C@@H](O)[C@@H]1NC(=O)[C@H](CCCCN)NC(=O)[C@@H](Cc2c[nH]c3ccccc23)NC(=O)[C@H](Cc2ccccc2)NC(=O)[C@@H](NC(=O)[C@H](N)Cc2ccccc2)CSSC[C@@H](C(=O)O)NC1=O |  |  |
| > 1 | > 1 |  | C[C@@H](O)[C@H]1NC(=O)[C@H](CCCCN)NC(=O)[C@@H](Cc2c[nH]c3ccccc23)NC(=O)[C@H](Cc2ccccc2)NC(=O)[C@@H](NC(=O)[C@@H](N)Cc2ccccc2)CSSC[C@H](C(=O)O)NC1=O |  |  |
| > 1 | > 1 | 0.0166 | C[C@@H](O)[C@H](NC(=O)[C@@H]1CSC[C@H](NC(=O)[C@H](N)Cc2ccccc2)C(=O)N[C@@H](Cc2ccccc2)C(=O)N[C@H](Cc2c[nH]c3ccccc23)C(=O)N[C@@H](CCCCN)C(=O)N[C@@H]([C@@H](C)O)C(=O)N1)C(N)=O [listing 2 of 2 here] |  |  |
| > 1 | > 1 | > 1 | C[C@@H](O)[C@@H]1NC(=O)[C@H](CCCCN)NC(=O)[C@@H](Cc2c[nH]c3ccccc23)NC(=O)[C@H](Cc2ccccc2)NC(=O)[C@@H](NC(=O)[C@H](N)Cc2ccccc2)CSC[C@@H](C(=O)O)NC1=O | > 1 |  |
